Experimental data taken from ChEMBL document CHEMBL1759888, “Biological evaluation of polyhalo 1,3-diazaheterocycle fused isoquinolin-1(2H)-imine derivatives” (Eur J Med Chem, 2011).
Converted amounts (≈) assume the structure as drawn.

Key:
H22 [1] = assay: Antitumor activity against mouse H22 cells xenografted in Kunming mouse assessed as tumor growth inhibition rate at 20 mg/kg, po administered for 10 days relative to control; assay type: functional; details: H22, 240 h
Method in brief: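 H22 tumour cells were harvested in exponential growth and inoculated subcutaneously into the right flank axilla. Mice were randomised into groups of 10. Test compound in 0.5% CMC-Na was given intragastrically daily for 10 days. Solvent controls got an equal volume of CMC-Na, and positive controls got cyclophosphamide 20 mg/kg ip in saline. Tumours were weighed at sacrifice to give the inhibition rate.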

CCRF S-180 [2] = assay: Antitumor activity against mouse S180 cells xenografted in Kunming mouse assessed as tumor growth inhibition rate at 20 mg/kg, po administered for 10 days relative to control; assay type: functional; details: CCRF S-180, 240 h
Method in brief: (§1)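 Tumour cells taken in exponential growth and inoculated subcutaneously into the right flank axilla. Mice randomised, 10 per group. Compound in 0.5% CMC-Na given intragastrically daily for 10 days. Solvent control got an equal volume of vehicle; positive control got cyclophosphamide 20 mg/kg i.p. in saline. Tumours weighed at sacrifice; inhibition rate calculated against solvent control.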

A-431 = assay: Anticancer activity against human A431 cells after 72 hrs by MTT assay; details: A-431, 72 h
HL-60 = assay: Anticancer activity against human HL60 cells after 48 hrs by MTT assay; details: HL-60, 48 h
CCRF S-180 [3] = assay: Antitumor activity against mouse S180 cells xenografted in Kunming mouse assessed as tumor growth inhibition rate at 180 mg/kg, po administered for 10 days relative to control; assay type: functional; details: CCRF S-180, 240 h; method in brief: as §1
CCRF S-180 [4] = assay: Antitumor activity against mouse S180 cells xenografted in po dosed Kunming mouse assessed as tumor tumor growth inhibition rate administered for 10 days relative to control; assay type: functional, organism-based; method in brief: as §1
K562 = assay: Anticancer activity against human K562 cells after 48 hrs by MTT assay; details: K562, 48 h
Mus musculus [5] = assay: Toxicity in Kunming mouse assessed as mouse mortality at 5000 mg/kg, po administered in 24 hr duration measured after 7 days; assay type: organism-based; parameters: dose 5000 mg/kg, route oral; details: in vivo, 168 h
Method in brief: (§2)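 Acute toxicity test in Kunming mice (18–22 g), each group treated with one compound. The compound was given orally within 24 h, and mice were then monitored continuously for up to 7 days for abnormal behaviour or death.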

CCRF S-180 [6] = assay: Antitumor activity against mouse S180 cells xenografted in Kunming mouse assessed as tumor growth inhibition rate at 60 mg/kg, po administered for 10 days relative to control; assay type: functional; details: CCRF S-180, 240 h; method in brief: as §1
HepG2 = assay: Anticancer activity against human HepG2 cells after 72 hrs by MTT assay; details: HepG2, 72 h
SK-OV-3 = assay: Anticancer activity against human SKOV3 cells after 72 hrs by MTT assay; details: SK-OV-3, 72 h
[7] = Lipophilicity, log P of the compound; assay type: physicochemical; details: octanol/water
H22 [8] = assay: Antitumor activity against mouse H22 cells xenografted in Kunming mouse assessed as tumor growth inhibition rate at 240 mg/kg, po administered for 10 days relative to control; assay type: functional; details: H22, 240 h; method in brief: as §1
H22 [9] = assay: Antitumor activity against mouse H22 cells xenografted in Kunming mouse assessed as tumor growth inhibition rate at 80 mg/kg, po administered for 10 days relative to control; assay type: functional; details: H22, 240 h; method in brief: as §1
CCRF S-180 [10] = assay: Antitumor activity against mouse S180 cells xenografted in Kunming mouse assessed as tumor growth inhibition rate at 30 mg/kg, po administered for 10 days relative to control; assay type: functional; details: CCRF S-180, 240 h; method in brief: as §1
CCRF S-180 [11] = assay: Antitumor activity against mouse S180 cells xenografted in Kunming mouse assessed as tumor growth inhibition rate at 90 mg/kg, po administered for 10 days relative to control; assay type: functional; details: CCRF S-180, 240 h; method in brief: as §1
H22 [12] = assay: Antitumor activity against mouse H22 cells xenografted in Kunming mouse assessed as tumor growth inhibition rate at 10 mg/kg, po administered for 10 days relative to control; assay type: functional; details: H22, 240 h; method in brief: as §1
Mus musculus [13] = assay: Toxicity in Kunming mouse assessed as mouse mortality at 4500 mg/kg, po administered in 24 hr duration measured after 7 days; assay type: organism-based; parameters: dose 4500 mg/kg, route oral; details: in vivo, 168 h; method in brief: as §2
CCRF S-180 [14] = assay: Antitumor activity against mouse S180 cells xenografted in Kunming mouse assessed as tumor tumor growth inhibition rate at 10 mg/kg, po administered for 10 days relative to control; assay type: functional; details: CCRF S-180, 240 h; method in brief: as §1
H22 [15] = assay: Antitumor activity against mouse H22 cells xenografted in Kunming mouse assessed as tumor growth inhibition rate at 30 mg/kg, po administered for 10 days relative to control; assay type: functional; details: H22, 240 h; method in brief: as §1
H22 [16] = assay: Antitumor activity against mouse H22 cells xenografted in Kunming mouse assessed as tumor growth inhibition rate at 35 mg/kg, po administered for 10 days relative to control; assay type: functional; details: H22, 240 h; method in brief: as §1
H22 [17] = assay: Antitumor activity against mouse H22 cells xenografted in Kunming mouse assessed as tumor growth inhibition rate at 140 mg/kg, po administered for 10 days relative to control; assay type: functional; details: H22, 240 h; method in brief: as §1
H22 [18] = assay: Antitumor activity against mouse H22 cells xenografted in Kunming mouse assessed as tumor growth inhibition rate at 70 mg/kg, po administered for 10 days relative to control; assay type: functional; details: H22, 240 h; method in brief: as §1

SMILES | inhibition in vivo at 20 mg/kg (CCRF S-180 [2]) [%] | IC50 (A-431) [µg/mL] | IC50 (HL-60) [µg/mL] | inhibition (CCRF S-180 [4]) | IC50 (K562) [µg/mL] | IC50 (HepG2) [µg/mL] | IC50 (SK-OV-3) [µg/mL] | logP [7] | further results
O=P1(N(CCCl)CCCl)NCCCO1 (centres undefined) [CYCLOPHOSPHAMIDE ANHYDROUS] | 81.7 |  |  |  |  |  |  |  | inhibition in vivo at 20 mg/kg (H22 [1]): 56.2%
N#Cc1c(F)c(Cl)c2c(C(=O)c3ccccc3)c3n(c(=N)c2c1F)CCCN3 | 42.8 | 0.5 (≈ 1.25 µM) | 0.01 (≈ 0.0251 µM) | Dose-dependent effect | 0.03 (≈ 0.0752 µM) | 0.3 (≈ 0.752 µM) | 1.2 (≈ 3.01 µM) | 3.35 | inhibition in vivo at 20 mg/kg (H22 [1]): 12.1%; inhibition in vivo at 180 mg/kg (CCRF S-180 [3]): 52.8%; Activity (Mus musculus [5]): Non-toxic; inhibition in vivo at 60 mg/kg (CCRF S-180 [6]): 41.1%; inhibition in vivo at 240 mg/kg (H22 [8]): 0%; inhibition in vivo at 80 mg/kg (H22 [9]): 28.2%
CCOC(=O)c1c2n(c(=N)c3c(F)c(C#N)c(F)c(F)c13)CCN2 |  | 3.4 (≈ 10.1 µM) | 0.02 (≈ 0.0595 µM) | Dose-dependent effect | 0.0005 (≈ 0.00149 µM) | 0.4 (≈ 1.19 µM) | 0.04 (≈ 0.119 µM) | 2.04 | inhibition in vivo at 30 mg/kg (CCRF S-180 [10]): 54.2%; inhibition in vivo at 90 mg/kg (CCRF S-180 [11]): 26.6%; inhibition in vivo at 10 mg/kg (H22 [12]): 11.4%; Activity (Mus musculus [13]): Toxic; inhibition in vivo at 10 mg/kg (CCRF S-180 [14]): 39.2%; inhibition in vivo at 30 mg/kg (H22 [15]): 27.5%
N#Cc1c(Cl)c(Cl)c2c(C(=O)c3ccc(Cl)cc3)c3n(c(=N)c2c1Cl)CCN3 |  | 20.3 (≈ 44.9 µM) | 2.6 (≈ 5.75 µM) |  | 2.4 (≈ 5.31 µM) | 37.6 (≈ 83.2 µM) | 31.4 (≈ 69.4 µM) | 4.76 | 
COc1ccc(C(=O)c2c3n(c(=N)c4c(F)c(C#N)c(F)c(F)c24)CCCN3)cc1 | 35.9 | 1.1 (≈ 2.67 µM) | 0.02 (≈ 0.0485 µM) | Dose-dependent effect | 0.01 (≈ 0.0243 µM) | 0.8 (≈ 1.94 µM) | 2.6 (≈ 6.31 µM) | 2.7 | inhibition in vivo at 35 mg/kg (H22 [16]): 34.7%; inhibition in vivo at 180 mg/kg (CCRF S-180 [3]): 19.1%; inhibition in vivo at 140 mg/kg (H22 [17]): 29.3%; Activity (Mus musculus [5]): Non-toxic; inhibition in vivo at 60 mg/kg (CCRF S-180 [6]): 38%; inhibition in vivo at 70 mg/kg (H22 [18]): 45.6%
N#Cc1c(Cl)c(Cl)c2c(C(=O)c3ccccc3)c3n(c(=N)c2c1Cl)CCO3 |  | 14.5 (≈ 34.6 µM) | 6 (≈ 14.3 µM) |  | 2.2 (≈ 5.25 µM) | 0.3 (≈ 0.717 µM) | 17.4 (≈ 41.6 µM) | 3.97 | 
N#Cc1c(F)c(F)c2c(C(=O)c3ccc(Cl)cc3)c3n(c(=N)c2c1F)CCCN3 |  | 4.3 (≈ 10.3 µM) | 4.7 (≈ 11.3 µM) |  | 0.5 (≈ 1.2 µM) | 8.4 (≈ 20.2 µM) | 15.1 (≈ 36.2 µM) | 3.44 | 
N#Cc1c(F)c(F)c2c(C(=O)c3ccccc3)c3n(c(=N)c2c1F)CCCN3 |  | 2.4 (≈ 6.28 µM) | 0.3 (≈ 0.785 µM) |  | 0.02 (≈ 0.0523 µM) | 1.1 (≈ 2.88 µM) | 16.4 (≈ 42.9 µM) | 2.71 | 
N#Cc1c(Cl)c(Cl)c2c(C(=O)c3ccccc3)c3n(c(=N)c2c1Cl)CCCN3 |  | 10.1 (≈ 23.4 µM) | 10.7 (≈ 24.8 µM) |  | 1.2 (≈ 2.78 µM) | 9.3 (≈ 21.5 µM) | 51.2 (≈ 119 µM) | 4.11 | 
COc1ccc(C(=O)c2c3n(c(=N)c4c(F)c(C#N)c(F)c(Cl)c24)CCO3)cc1 |  | 2.1 (≈ 5.05 µM) | 1 (≈ 2.41 µM) |  | 0.5 (≈ 1.2 µM) | 2 (≈ 4.81 µM) | 23.8 (≈ 57.2 µM) | 3.21 | 
